Source: ChEMBL document CHEMBL3739273, “Synthesis, biological activity evaluation and molecular docking studies of novel coumarin substituted thiazolyl-3-aryl-pyrazole-4-carbaldehydes” (Bioorg Med Chem Lett, 2015)
pIC50, pKi: −log10 of the molar value. Values after ≈ are worked out from the molar mass of the structure shown. Active and inactive are the calls of the source. The rule behind the calls is not given here.

Key:
[1] = system: Bacillus cereus; assay: Antibacterial activity against Bacillus cereus ATCC 14579 after 24 hrs by microtiter plate method; type: functional; details: ATCC 14579, 24 h
How it was run: (§1)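 Test concentrations reported in µg/mL. Gentamycin sulfate and ampicillin were the reference drugs.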

[2] = system: Staphylococcus aureus; assay: Antibacterial activity against methicillin-resistant Staphylococcus aureus NCTC 13616 after 24 hrs by microtiter plate method; type: functional; details: NCTC 13616, 24 h
[3] = system: MCF7; assay: Anticancer activity against human MCF7 cells assessed as cell viability after 48 hrs by MTT assay; type: functional, cell-based; details: MCF7, 48 h
How it was run: (§2)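 MTT cytotoxicity assay in human DU-145 prostate, MCF-7 breast and HeLa cervical cancer cell lines. Doxorubicin was the reference drug.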

[4] = system: Escherichia coli; assay: Antibacterial activity against Escherichia coli ATCC 8739 after 24 hrs by microtiter plate method; type: functional; details: ATCC 8739, 24 h; how it was run: as §1
[5] = Anticancer activity against human DU145 cells assessed as cell viability after 48 hrs by MTT assay; type: functional, cell-based; details: DU-145, 48 h; how it was run: as §2
[6] = system: Bacillus cereus; assay: Antibacterial activity against Bacillus cereus ATCC 14579 assessed as growth inhibition at 100 ug/ml after 24 hrs by agar well diffusion method; type: functional
How it was run: (§3)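 Agar well diffusion. Compounds were tested at 10, 20, 100, 200 and 300 µg/mL, and the zone of inhibition was measured in mm. Gentamycin sulfate was the reference drug.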

[7] = system: Staphylococcus aureus; assay: Bactericidal activity against methicillin-resistant Staphylococcus aureus NCTC 13616 after 24 hrs; type: functional; details: NCTC 13616, 24 h, read-out: MBC99.9
How it was run: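 MBC determined by a standard MBC protocol run alongside the MIC determination. Gentamycin sulfate and ampicillin served as reference drugs.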

[8] = n-Octanol-phosphate buffer partition coefficient, log P of the compound at pH 7.4 after 30 mins by shake flask method; type: physicochemical
How it was run: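 Shake-flask partition between n-octanol and 50 mM phosphate buffer, pH 7.4. P calculated and expressed as logP.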

[9] = system: Proteus vulgaris; assay: Bactericidal activity against Proteus vulgaris ATCC 13315 after 24 hrs; type: functional; details: ATCC 13315, 24 h, read-out: MBC99.9
How it was run: (§4)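 MBC determined by a standard MBC protocol alongside the MIC, with values in µg/mL. Gentamycin sulfate and ampicillin were the references.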

[10] = system: Proteus vulgaris; assay: Antibacterial activity against Proteus vulgaris ATCC 13315 assessed as growth inhibition at 100 ug/ml after 24 hrs by agar well diffusion method; type: functional; how it was run: as §3
[11] = system: Bacillus cereus; assay: Bactericidal activity against Bacillus cereus ATCC 14579 after 24 hrs; type: functional; details: ATCC 14579, 24 h, read-out: MBC99.9; how it was run: as §4
[12] = system: Staphylococcus aureus; assay: Antibacterial activity against methicillin-resistant Staphylococcus aureus NCTC 13616 assessed as growth inhibition at 100 ug/ml after 24 hrs by agar well diffusion method; type: functional, organism-based
How it was run: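 Agar well diffusion assay with compounds applied to wells at several concentrations, including the 100 level reported here. The zone of inhibition was measured in mm. Gentamycin sulfate was the standard drug.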

[13] = system: Klebsiella pneumoniae; assay: Antibacterial activity against Klebsiella pneumoniae ATCC 43816 assessed as growth inhibition at 100 ug/ml after 24 hrs by agar well diffusion method; type: functional; how it was run: as §3
[14] = target: T1, Cytochrome P450 2A6 (Homo sapiens, UniProt P11509); assay: Inhibition of human microsomal CYP2A6; type: ADME
T1 sequence (P11509 whole entry): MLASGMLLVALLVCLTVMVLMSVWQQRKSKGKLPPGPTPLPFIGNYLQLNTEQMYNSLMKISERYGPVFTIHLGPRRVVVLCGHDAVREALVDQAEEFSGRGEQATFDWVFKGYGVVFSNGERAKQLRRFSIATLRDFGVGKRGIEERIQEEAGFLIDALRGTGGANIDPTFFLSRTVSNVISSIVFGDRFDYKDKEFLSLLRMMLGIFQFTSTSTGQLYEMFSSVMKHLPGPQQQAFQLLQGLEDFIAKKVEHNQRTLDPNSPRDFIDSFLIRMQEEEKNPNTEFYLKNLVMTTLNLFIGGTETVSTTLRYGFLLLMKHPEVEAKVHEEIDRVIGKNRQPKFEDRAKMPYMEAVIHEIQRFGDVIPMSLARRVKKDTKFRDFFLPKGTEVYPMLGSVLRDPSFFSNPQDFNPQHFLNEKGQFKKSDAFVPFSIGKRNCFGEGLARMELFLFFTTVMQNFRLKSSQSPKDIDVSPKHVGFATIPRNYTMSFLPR

[15] = system: HeLa; assay: Anticancer activity against human HeLa cells assessed as cell viability after 48 hrs by MTT assay; type: functional, cell-based; how it was run: as §2
[16] = system: Klebsiella pneumoniae; assay: Bactericidal activity against Klebsiella pneumoniae ATCC 43816 after 24 hrs; type: functional; details: ATCC 43816, 24 h, read-out: MBC99.9; how it was run: as §4
[17] = system: Bacillus spizizenii; assay: Antibacterial activity against Bacillus subtilis ATCC 6633 assessed as growth inhibition at 100 ug/ml after 24 hrs by agar well diffusion method; type: functional, organism-based; how it was run: as §3
[18] = system: Escherichia coli; assay: Antibacterial activity against Escherichia coli ATCC 8739 assessed as growth inhibition at 100 ug/ml after 24 hrs by agar well diffusion method; type: functional; how it was run: as §3
[19] = system: Bacillus spizizenii; assay: Antibacterial activity against Bacillus subtilis ATCC 6633 after 24 hrs by microtiter plate method; type: functional; details: ATCC 6633, 24 h; how it was run: as §1
[20] = system: Proteus vulgaris; assay: Antibacterial activity against Proteus vulgaris ATCC 13315 after 24 hrs by microtiter plate method; type: functional; details: ATCC 13315, 24 h; how it was run: as §1
[21] = system: Bacillus spizizenii; assay: Bactericidal activity against Bacillus subtilis ATCC 6633 after 24 hrs; type: functional; details: ATCC 6633, 24 h, read-out: MBC99.9; how it was run: as §4
[22] = system: Klebsiella pneumoniae; assay: Antibacterial activity against Klebsiella pneumoniae ATCC 43816 after 24 hrs by microtiter plate method; type: functional; details: ATCC 43816, 24 h; how it was run: as §1
[23] = system: Escherichia coli; assay: Bactericidal activity against Escherichia coli ATCC 8739 after 24 hrs; type: functional; details: ATCC 8739, 24 h, read-out: MBC99.9; how it was run: as §4
[24] = system: HeLa; assay: Anticancer activity against human HeLa cells assessed as cell viability at 10 uM after 48 hrs by MTT assay; type: functional, cell-based

Row | Structure (SMILES) | MIC [1] | MIC [2] | pIC50 [3] | MIC [4] | pIC50 [5] | growth inhibition (GI) [6] | MBC [7] | logD at 0.5 h [8] | MBC [9] | MBC [11] | growth inhibition (GI) [12] | pKi [14] | pIC50 [15] | MBC [16] | growth inhibition (GI) [17] | MIC [19] | MIC [20] | MBC [21] | MIC [22] | MBC [23] | other results
1 | O=Cc1cn(-c2nc(-c3cc4cc(Br)ccc4oc3=O)cs2)nc1-c1ccccc1 | 129 µg/mL (≈ 270 µM) | 116 µg/mL (≈ 243 µM) | 4.74 | 118 µg/mL (≈ 247 µM) | 4.46 | Active | 175 µg/mL (≈ 366 µM) | 3.3 | 250 µg/mL (≈ 523 µM) | 260 µg/mL (≈ 544 µM) | Active | 8.22 | 4.96 | 175 µg/mL (≈ 366 µM) | Active | 125 µg/mL (≈ 261 µM) | 124 µg/mL (≈ 259 µM) | 250 µg/mL (≈ 523 µM) | 117 µg/mL (≈ 244 µM) | 240 µg/mL (≈ 502 µM) | growth inhibition (GI) [10]: Active; growth inhibition (GI) [13]: Active; growth inhibition (GI) [18]: Active
2 | O=Cc1cn(-c2nc(-c3cc4cc(Cl)ccc4oc3=O)cs2)nc1-c1ccc(Cl)cc1 | 111 µg/mL (≈ 237 µM) | 134 µg/mL (≈ 286 µM) | 4.73 | 126 µg/mL (≈ 270 µM) | 4.83 | Active | 265 µg/mL (≈ 566 µM) | 3.06 | 260 µg/mL (≈ 555 µM) | 165 µg/mL (≈ 352 µM) | Active | 7.78 | 5.02 | 240 µg/mL (≈ 512 µM) | Active | 112 µg/mL (≈ 240 µM) | 131 µg/mL (≈ 279 µM) | 165 µg/mL (≈ 352 µM) | 117 µg/mL (≈ 251 µM) | 250 µg/mL (≈ 534 µM) | growth inhibition (GI) [10]: Active; growth inhibition (GI) [13]: Active; growth inhibition (GI) [24]: Active; growth inhibition (GI) [18]: Active
3 | O=Cc1cn(-c2nc(-c3cc4cc(Br)ccc4oc3=O)cs2)nc1-c1ccc(Cl)cc1 | 115 µg/mL (≈ 224 µM) | 123 µg/mL (≈ 240 µM) | 4.07 | 118 µg/mL (≈ 229 µM) | 4.65 | Active | 185 µg/mL (≈ 361 µM) | 3.07 | 250 µg/mL (≈ 488 µM) | 170 µg/mL (≈ 332 µM) | Active | 7.88 | 5.02 | 172 µg/mL (≈ 335 µM) | Active | 120 µg/mL (≈ 233 µM) | 128 µg/mL (≈ 249 µM) | 175 µg/mL (≈ 341 µM) | 115 µg/mL (≈ 224 µM) | 230 µg/mL (≈ 449 µM) | growth inhibition (GI) [10]: Active; growth inhibition (GI) [13]: Active; growth inhibition (GI) [24]: Active; growth inhibition (GI) [18]: Active
4 | O=Cc1cn(-c2nc(-c3cc4cc(Cl)cc(Cl)c4oc3=O)cs2)nc1-c1ccc(Cl)cc1 | 112 µg/mL (≈ 223 µM) | 112 µg/mL (≈ 224 µM) | 4.66 | 111 µg/mL (≈ 221 µM) | 4.51 | Active | 225 µg/mL (≈ 448 µM) | 3 | 225 µg/mL (≈ 448 µM) | 220 µg/mL (≈ 438 µM) | Active | 8.57 | 4.99 | 155 µg/mL (≈ 308 µM) | Active | 111 µg/mL (≈ 220 µM) | 113 µg/mL (≈ 225 µM) | 165 µg/mL (≈ 328 µM) | 105 µg/mL (≈ 209 µM) | 220 µg/mL (≈ 438 µM) | –
5 | O=Cc1cn(-c2nc(-c3cc4cc(Br)cc(Br)c4oc3=O)cs2)nc1-c1ccccc1 | 119 µg/mL (≈ 214 µM) | 117 µg/mL (≈ 210 µM) | 4.65 | 116 µg/mL (≈ 207 µM) | 4.55 | Active | 175 µg/mL (≈ 314 µM) | 3.11 | 240 µg/mL (≈ 431 µM) | 240 µg/mL (≈ 431 µM) | Active | 8.47 | 4.86 | 240 µg/mL (≈ 431 µM) | Active | 118 µg/mL (≈ 212 µM) | 120 µg/mL (≈ 215 µM) | 240 µg/mL (≈ 431 µM) | 119 µg/mL (≈ 214 µM) | 170 µg/mL (≈ 305 µM) | growth inhibition (GI) [10]: Active; growth inhibition (GI) [13]: Active; growth inhibition (GI) [18]: Active
6 | O=Cc1cn(-c2nc(-c3cc4c(ccc5ccccc54)oc3=O)cs2)nc1-c1ccccc1 | 139 µg/mL (≈ 309 µM) | 135 µg/mL (≈ 300 µM) | 4.40 | 133 µg/mL (≈ 295 µM) | 4.92 | – | 270 µg/mL (≈ 601 µM) | 3.54 | 300 µg/mL (≈ 667 µM) | 275 µg/mL (≈ 612 µM) | – | 10.24 | 4.88 | 225 µg/mL (≈ 501 µM) | – | 123 µg/mL (≈ 273 µM) | 150 µg/mL (≈ 334 µM) | 240 µg/mL (≈ 534 µM) | 150 µg/mL (≈ 334 µM) | 260 µg/mL (≈ 578 µM) | –
